Legend:
[1] = tested on: HepG2; test: Induction of phospholipidosis in human HepG2 cells up to 50 uM after 24 hrs by NBD-PE fluorophore-based assay relative to amiodarone; assay type: cell-based; conditions: hepg2, 24 h
[2] = molecular target: Somatostatin receptor type 2 (Homo sapiens, UniProt P30874); test: Displacement of [125I]somatostatin-14 (Tyr11) from human SSTR2 expressed in CHO dhfr cell membranes after 60 mins by TopCount scintillation counting method
How it was run: (§1)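 Membrane fractions were prepared from CHO dhfr- cells stably transfected with each human SSTR subtype, with a high-expressing single colony selected for each. Membranes in 25 mM Tris-HCl pH 7.4 with 0.1% BSA, EDTA and protease inhibitors were incubated with 50 pM [125I]SST-14 (Tyr11) and a range of compound concentrations for 60 min at room temperature. Excess SST-14 defined nonspecific binding. Samples were filtered on PEI-soaked GF/B filters before counting. IC50 came from pseudo-Hill fitting.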

[3] = Lipophilicity, log D of the compound; assay type: physicochemical; conditions: octanol/water
[4] = molecular target: Somatostatin receptor type 5 (Homo sapiens, UniProt P35346); test: Displacement of [125I]somatostatin-14 (Tyr11) from human SSTR5 expressed in CHO dhfr cell membranes after 60 mins by TopCount scintillation counting method; how it was run: as §1
Sequence of Somatostatin receptor type 5 (P35346 whole entry): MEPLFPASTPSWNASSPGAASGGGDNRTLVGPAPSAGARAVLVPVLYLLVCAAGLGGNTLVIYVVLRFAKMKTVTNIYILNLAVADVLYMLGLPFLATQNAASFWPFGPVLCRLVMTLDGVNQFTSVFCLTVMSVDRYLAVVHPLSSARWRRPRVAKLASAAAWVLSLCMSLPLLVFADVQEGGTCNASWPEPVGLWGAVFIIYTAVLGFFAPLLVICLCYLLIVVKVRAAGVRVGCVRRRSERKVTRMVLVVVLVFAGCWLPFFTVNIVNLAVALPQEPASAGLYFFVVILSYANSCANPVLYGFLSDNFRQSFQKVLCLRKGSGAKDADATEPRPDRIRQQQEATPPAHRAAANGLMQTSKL

[5] = Oral bioavailability in Sprague-Dawley rat at 1 mg/kg after 1 hr; assay type: ADME, organism-based; conditions: in vivo
[6] = MRT in Sprague-Dawley rat at 1 mg/kg, po; assay type: ADME, organism-based; conditions: in vivo
[7] = MRT in Sprague-Dawley rat at 0.3 mg/kg, iv; assay type: ADME, organism-based; conditions: in vivo
[8] = AUC in Sprague-Dawley rat at 1 mg/kg, po after 1 hr; assay type: ADME, organism-based; design: time < 1 hr, dose 1 mg/kg, route oral; conditions: in vivo
[9] = Plasma concentration in Sprague-Dawley rat at 0.3 mg/kg, iv after 5 mins; assay type: ADME, organism-based
[10] = species on record: Rattus norvegicus; test: Antidiabetic activity in Wistar rat type 2 diabetic model assessed as inhibition of glucose excursion up to 60 mins by meal tolerance test; assay type: functional; conditions: 1 h, read-out: MED
How it was run: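 Female Wistar fatty rats were fasted overnight and then dosed orally with vehicle or compound, followed by a liquid meal challenge (20 kcal/kg). Plasma glucose was followed over time. The read-out was AUC of delta plasma glucose, and a minimum effective dose was determined.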

[11] = Volume of distribution at steady state in Sprague-Dawley rat at 0.3 mg/kg, iv after 1 hr; assay type: ADME, organism-based; conditions: in vivo, read-out: Vdss
[12] = molecular target: Somatostatin receptor type 4 (Homo sapiens, UniProt P31391); test: Displacement of [125I]somatostatin-14 (Tyr11) from human SSTR4 expressed in CHO dhfr cell membranes after 60 mins by TopCount scintillation counting method; how it was run: as §1
Sequence of Somatostatin receptor type 4 (P31391 whole entry): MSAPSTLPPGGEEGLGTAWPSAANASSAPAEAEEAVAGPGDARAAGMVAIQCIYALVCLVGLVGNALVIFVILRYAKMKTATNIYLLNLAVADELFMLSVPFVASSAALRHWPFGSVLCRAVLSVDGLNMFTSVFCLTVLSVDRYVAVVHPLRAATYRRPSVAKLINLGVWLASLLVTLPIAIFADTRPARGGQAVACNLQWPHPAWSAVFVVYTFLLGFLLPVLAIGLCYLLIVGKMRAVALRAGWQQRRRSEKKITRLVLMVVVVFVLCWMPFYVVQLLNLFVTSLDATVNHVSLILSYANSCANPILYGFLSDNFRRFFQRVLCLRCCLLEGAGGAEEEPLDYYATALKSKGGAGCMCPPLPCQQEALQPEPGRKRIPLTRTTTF

[13] = species on record: Rattus norvegicus; test: Inhibition of hypoglycemia-induced glucagon secretion in Sprague-Dawley rat pretreated for 1 hr followed by insulin addition measured after 30 mins post insulin secretion by radioimmunoassay; assay type: functional
How it was run: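 SD rats were given compound orally, then insulin 2 IU/kg s.c. 1 h after dosing. Tail-vein blood was drawn 30 min after insulin, and plasma glucagon was measured by radioimmunoassay. Values are means ± SD (n = 6), compared with vehicle by one-tailed Williams' test. ED50 was derived from the dose-response.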

[14] = Tmax in Sprague-Dawley rat at 1 mg/kg, po after 1 hr; assay type: ADME, organism-based; conditions: in vivo
[15] = AUC in Sprague-Dawley rat at 0.3 mg/kg, iv after 1 hr; assay type: ADME, organism-based; design: time < 1 hr, dose 0.3 mg/kg, route intravenous; conditions: in vivo
[16] = Cmax in Sprague-Dawley rat at 1 mg/kg, po after 1 hr; assay type: ADME, organism-based; design: dose 1 mg/kg, route oral; conditions: in vivo
[17] = molecular target: Somatostatin receptor type 3 (Homo sapiens, UniProt P32745); test: Displacement of [125I]somatostatin-14 (Tyr11) from human SSTR3 expressed in CHO dhfr cell membranes after 60 mins by TopCount scintillation counting method; how it was run: as §1
Sequence of Somatostatin receptor type 3 (P32745 whole entry): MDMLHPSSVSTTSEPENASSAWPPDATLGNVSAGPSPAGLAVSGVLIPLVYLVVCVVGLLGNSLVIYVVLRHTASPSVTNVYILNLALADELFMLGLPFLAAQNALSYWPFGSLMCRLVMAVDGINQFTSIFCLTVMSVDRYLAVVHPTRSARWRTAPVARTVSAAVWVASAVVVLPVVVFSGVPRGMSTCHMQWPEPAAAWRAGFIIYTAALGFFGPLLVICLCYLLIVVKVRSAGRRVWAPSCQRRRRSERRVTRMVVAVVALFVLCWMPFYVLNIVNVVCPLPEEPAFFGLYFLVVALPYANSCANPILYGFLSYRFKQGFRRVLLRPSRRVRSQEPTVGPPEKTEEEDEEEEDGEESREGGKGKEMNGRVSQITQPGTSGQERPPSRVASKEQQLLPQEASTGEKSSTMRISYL

[18] = molecular target: Somatostatin receptor type 1 (Homo sapiens, UniProt P30872); test: Displacement of [125I]somatostatin-14 (Tyr11) from human SSTR1 expressed in CHO dhfr cell membranes after 60 mins by TopCount scintillation counting method; how it was run: as §1
Sequence of Somatostatin receptor type 1 (P30872 whole entry): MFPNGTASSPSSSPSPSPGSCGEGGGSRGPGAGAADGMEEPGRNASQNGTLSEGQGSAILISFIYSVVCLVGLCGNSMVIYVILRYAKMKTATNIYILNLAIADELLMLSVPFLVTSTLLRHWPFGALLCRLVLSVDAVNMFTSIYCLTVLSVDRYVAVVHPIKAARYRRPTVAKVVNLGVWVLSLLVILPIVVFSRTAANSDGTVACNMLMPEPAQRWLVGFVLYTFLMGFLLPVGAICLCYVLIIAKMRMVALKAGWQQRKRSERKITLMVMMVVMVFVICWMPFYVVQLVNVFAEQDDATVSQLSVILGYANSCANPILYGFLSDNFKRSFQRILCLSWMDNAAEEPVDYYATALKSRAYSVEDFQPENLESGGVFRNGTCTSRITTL

[19] = Total clearance in Sprague-Dawley rat at 0.3 mg/kg, iv after 1 hr; assay type: ADME, organism-based; conditions: in vivo

Sequence of Somatostatin receptor type 2 (P30874 whole entry): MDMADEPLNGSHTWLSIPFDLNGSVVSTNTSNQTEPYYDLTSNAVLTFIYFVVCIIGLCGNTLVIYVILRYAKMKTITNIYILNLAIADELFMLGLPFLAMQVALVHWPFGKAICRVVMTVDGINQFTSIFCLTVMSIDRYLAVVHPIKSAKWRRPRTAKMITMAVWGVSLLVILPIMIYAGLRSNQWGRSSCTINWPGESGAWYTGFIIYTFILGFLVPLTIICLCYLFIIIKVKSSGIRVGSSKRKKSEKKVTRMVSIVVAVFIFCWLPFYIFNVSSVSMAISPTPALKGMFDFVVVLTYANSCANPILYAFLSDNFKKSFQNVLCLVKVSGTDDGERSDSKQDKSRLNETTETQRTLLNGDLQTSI

## CCOc1ccc(CN(C)C)cc1NC(=O)[C@H](NC(=O)N1CCN(C(=O)C2CCC2)CC1)[C@@H](C)c1c[nH]c2ccccc12
[1]
  Activity: 32%
[2]
  IC50: 2.1 nM
[3]
  logD: 0.73

## CC(=O)c1ccc(CN(C)C)cc1NC(=O)[C@H](NC(=O)N1CCN(C(=O)C2CCC2)CC1)[C@@H](C)c1c[nH]c2ccccc12
[1]
  Activity: 46%
[2]
  IC50: 1.8 nM
[3]
  logD: 1.04

## CCOc1ccc(CN(C)C)cc1NC(=O)[C@H](NC(=O)N1CCC(C(=O)c2nccs2)CC1)[C@@H](C)c1c[nH]c2ccccc12
[1]
  Activity: 74%
[2]
  IC50: 2 nM
[3]
  logD: 1.35

## CC(=O)c1ccc(CN(C)C)cc1NC(=O)[C@H](NC(=O)N1CCN(C(=O)C(C)(C)C)CC1)[C@@H](C)c1c[nH]c2ccccc12
[1]
  Activity: 36%
[2]
  IC50: 0.98 nM
[3]
  logD: 0.68

## CCOc1ccc(CN(C)C)cc1NC(=O)[C@H](NC(=O)N1CCC(C(=O)c2ccco2)CC1)[C@@H](C)c1c[nH]c2ccccc12
[1]
  Activity: 54%
[2]
  IC50: 2.3 nM
[3]
  logD: 1.14

## C[C@@H](c1c[nH]c2ccccc12)[C@@H](NC(=O)N1CCN(C(=O)C(C)(C)C)CC1)C(=O)Nc1cc(CN(C)C)ccc1OC(F)(F)F
[1]
  Activity: 48%
[2]
  IC50: 2.8 nM
[3]
  logD: 2.18

## CCOc1ccc(CN(C)C)cc1NC(=O)[C@H](NC(=O)N1CCN(c2ccc(F)cc2)CC1)[C@@H](C)c1c[nH]c2ccccc12
[1]
  Activity: 99%
[2]
  IC50: 0.2 nM
[3]
  logD: 2.22

## C[C@@H](c1c[nH]c2ccccc12)[C@@H](NC(=O)N1CCN(c2ccc(F)cc2)C(=O)C1)C(=O)Nc1cc(CN(C)C)ccc1OC(F)(F)F
[1]
  Activity: 50%
[2]
  IC50: 0.53 nM
[3]
  logD: 2.73

## CC(=O)c1ccc(CN(C)C)cc1NC(=O)[C@H](NC(=O)N1CCN(c2ccc(F)cc2)C(=O)C1)[C@@H](C)c1c[nH]c2ccccc12
[1]
  Activity: 37%
[2]
  IC50: 0.31 nM
[3]
  logD: 1.59

## CCOc1ccc(CN(C)C)cc1NC(=O)[C@H](NC(=O)N1CCC(c2ccccc2)CC1)[C@@H](C)c1c[nH]c2ccccc12
[4]
  IC50: > 100 nM
[1]
  Activity: 111%
[2]
  IC50: 0.2 nM
[3]
  logD: 3

## CCOc1ccc(CN(C)C)cc1NC(=O)[C@H](NC(=O)N1CCN(C(=O)C(C)(C)C)CC1)[C@@H](C)c1c[nH]c2ccccc12
[1]
  Activity: 38%
[2]
  IC50: 2.3 nM
[3]
  logD: 1.09

## CCOc1ccc(CN(C)C)cc1NC(=O)[C@H](NC(=O)N1CCC(C(=O)C(C)C)CC1)[C@@H](C)c1c[nH]c2ccccc12
[1]
  Activity: 63%
[2]
  IC50: 1.1 nM
[3]
  logD: 1.5

## CCOc1ccc(CN(C)C)cc1NC(=O)[C@H](NC(=O)N1CCC(C(=O)c2cccs2)CC1)[C@@H](C)c1c[nH]c2ccccc12
[1]
  Activity: 98%
[2]
  IC50: 0.58 nM
[3]
  logD: 1.89

## CC(=O)c1ccc(CN(C)C)cc1NC(=O)[C@H](NC(=O)N1CCN(c2ccc(F)cc2C)C(=O)C1)[C@@H](C)c1c[nH]c2ccccc12
[1]
  Activity: 30%
[2]
  IC50: 0.24 nM
[3]
  logD: 1.81

## CC(=O)c1ccc(CN(C)C)cc1NC(=O)[C@H](NC(=O)N1CCC(C(=O)c2cccs2)CC1)[C@@H](C)c1c[nH]c2ccccc12
[1]
  Activity: 91%
[2]
  IC50: 0.68 nM
[3]
  logD: 1.84

## CCOc1ccc(CN(C)C)cc1NC(=O)[C@H](NC(=O)N1CCC(C(=O)C2CCC2)CC1)[C@@H](C)c1c[nH]c2ccccc12
[1]
  Activity: 75%
[2]
  IC50: 0.6 nM
[3]
  logD: 1.55

## CCOc1ccc(CN(C)C)cc1NC(=O)[C@H](NC(=O)N1CCN(c2ccc(F)cc2C)C(=O)C1)[C@@H](C)c1c[nH]c2ccccc12
[1]
  Activity: 47%
[2]
  IC50: 0.2 nM
[3]
  logD: 1.86

## CCOc1ccc(CN(C)C)cc1NC(=O)[C@H](NC(=O)N1CCC(C(=O)c2ccccn2)CC1)[C@@H](C)c1c[nH]c2ccccc12
[1]
  Activity: 81%
[2]
  IC50: 2.6 nM
[3]
  logD: 1.57

## CCOc1ccc(CN(C)C)cc1NC(=O)[C@H](NC(=O)N1CCN(c2ccc(F)cc2)C(=O)C1)[C@@H](C)c1c[nH]c2ccccc12
[1]
  Activity: 36%
[2]
  IC50: 0.2 nM
[3]
  logD: 1.65

## CC(=O)c1ccc(CN(C)C)cc1NC(=O)[C@H](NC(=O)N1CCC(C(=O)C(C)C)CC1)[C@@H](C)c1c[nH]c2ccccc12
[1]
  Activity: 58%
[2]
  IC50: 2 nM
[3]
  logD: 1.44

## CC(=O)c1ccc(CN(C)C)cc1NC(=O)[C@H](NC(=O)N1CCC(C(=O)C2CCC2)CC1)[C@@H](C)c1c[nH]c2ccccc12
[1]
  Activity: 84%
[2]
  IC50: 0.69 nM
[3]
  logD: 1.5

## CCOc1ccc(CN(C)C)cc1NC(=O)[C@H](NC(=O)N1CCC(C(=O)CC(C)C)CC1)[C@@H](C)c1c[nH]c2ccccc12
[1]
  Activity: 76%
[2]
  IC50: 0.89 nM
[3]
  logD: 2.01

## Cc1cc(F)ccc1N1CCN(C(=O)N[C@@H](C(=O)Nc2cc(CN(C)C)ccc2OC(F)(F)F)[C@@H](C)c2c[nH]c3ccccc23)CC1=O
[5]
  bioavailability: 5.8%
[6]
  MRT: 5.69 h
[4]
  IC50: 1700 nM
[7]
  MRT: 2.57 h
[8]
  AUC at 1 h: 22.9 ng·h/mL
[1]
  Activity: 58%
[9]
  concentration at 5 min: 194 ng/mL
[10]
  minimal effective dose: 3 mg/kg
[2]
  IC50: 0.17 to 0.27 nM
[11]
  Vd: 6.63 L/kg
[12]
  IC50: 100 nM
[13]
  ED50: 1.1 mg/kg
[14]
  Tmax: 0.83 h
[15]
  AUC at 1 h: 119 ng·h/mL
[16]
  Cmax: 10.3 ng/mL
[17]
  IC50: 360 nM
[18]
  IC50: 5100 nM
[19]
  clearance: 43.5 mL/min/kg
[3]
  logD: 2.95

## CCCCc1oc2ccccc2c1C(=O)c1cc(I)c(OCCN(CC)CC)c(I)c1 [AMIODARONE]
[1]
  Activity: 100%
